Calls of active or inactive are those of the source. The calls are words filed in the database; no cut-off is given here.
Columns and labels:
[1] = target: T1, Hepatocyte growth factor receptor (Homo sapiens, UniProt P08581); experiment: Inhibition of TPR-met autophosphorylation expressed in HEK293T cells after 150 mins by ELISA; type: cell-based; conditions: hek-293t
Outline: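 293T clone stably expressing activated TPR-Met under a CMV promoter, exposed to compound dilutions for 150 min. Autophosphorylation measured in lysates by ELISA with anti-phosphotyrosine (4G10), HRP reporter antibody and chemiluminescent read-out. IC50 from 4-parameter fit of triplicate means.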
Target sequence in this assay (P08581 25-1390 limits assumed): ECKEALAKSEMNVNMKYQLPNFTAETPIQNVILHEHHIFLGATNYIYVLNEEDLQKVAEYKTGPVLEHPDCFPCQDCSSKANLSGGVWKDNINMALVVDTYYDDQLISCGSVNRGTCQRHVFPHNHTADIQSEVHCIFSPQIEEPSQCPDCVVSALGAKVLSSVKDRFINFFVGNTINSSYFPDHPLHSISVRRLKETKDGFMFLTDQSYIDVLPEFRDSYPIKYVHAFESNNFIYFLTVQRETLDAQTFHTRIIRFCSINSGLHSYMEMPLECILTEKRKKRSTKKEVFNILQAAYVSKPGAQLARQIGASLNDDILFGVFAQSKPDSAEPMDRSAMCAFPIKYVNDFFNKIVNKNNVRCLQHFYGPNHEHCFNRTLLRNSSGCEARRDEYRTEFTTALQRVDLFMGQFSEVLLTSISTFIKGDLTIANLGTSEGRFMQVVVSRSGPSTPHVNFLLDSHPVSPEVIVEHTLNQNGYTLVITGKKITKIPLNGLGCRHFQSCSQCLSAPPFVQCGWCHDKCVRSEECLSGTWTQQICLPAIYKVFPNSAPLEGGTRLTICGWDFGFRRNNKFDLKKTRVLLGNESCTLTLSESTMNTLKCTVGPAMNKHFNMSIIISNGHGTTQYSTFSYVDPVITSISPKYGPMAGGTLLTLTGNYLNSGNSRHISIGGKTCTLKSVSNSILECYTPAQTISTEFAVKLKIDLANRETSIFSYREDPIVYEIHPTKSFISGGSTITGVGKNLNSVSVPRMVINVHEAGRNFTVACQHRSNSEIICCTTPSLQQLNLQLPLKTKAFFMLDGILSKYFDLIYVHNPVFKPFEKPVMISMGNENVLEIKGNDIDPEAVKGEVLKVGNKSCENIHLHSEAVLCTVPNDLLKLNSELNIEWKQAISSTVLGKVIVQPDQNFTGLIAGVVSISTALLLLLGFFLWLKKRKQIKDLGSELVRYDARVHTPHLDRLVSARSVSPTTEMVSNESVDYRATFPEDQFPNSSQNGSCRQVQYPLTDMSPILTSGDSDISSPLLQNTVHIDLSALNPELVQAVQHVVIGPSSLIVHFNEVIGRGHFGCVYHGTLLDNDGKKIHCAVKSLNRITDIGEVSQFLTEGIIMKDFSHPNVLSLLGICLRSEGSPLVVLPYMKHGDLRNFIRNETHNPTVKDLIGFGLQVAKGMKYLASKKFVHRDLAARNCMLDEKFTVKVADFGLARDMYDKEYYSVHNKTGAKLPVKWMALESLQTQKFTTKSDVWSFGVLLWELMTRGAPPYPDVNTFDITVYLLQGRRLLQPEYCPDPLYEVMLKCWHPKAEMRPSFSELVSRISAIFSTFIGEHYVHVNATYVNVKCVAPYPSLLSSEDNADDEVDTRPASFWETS

[2] = target: T1, Hepatocyte growth factor receptor; experiment: Inhibition of GST-fused recombinant C-met expressed in baculovirus infected high five cells after 30 mins by DELFIA assay
Outline: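 GST-fused catalytic domains from baculovirus-infected cells, High Five for c-Met (MOI 1) and Sf9 for VEGFR2 (MOI 0.1). DELFIA on immobilized poly(Glu4,Tyr). Enzyme 25 nM (c-Met) or 5 nM (VEGFR2), pre-incubated 4 min on ice with inhibitor and Mg-ATP. Reaction at 30 °C, 30 min (c-Met) or 10 min (VEGFR2), stopped with EDTA. Europium anti-phosphotyrosine read by time-resolved fluorescence. Seven concentrations in triplicate; IC50 from four-parameter fit.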
Target sequence in this assay (P08581 whole entry): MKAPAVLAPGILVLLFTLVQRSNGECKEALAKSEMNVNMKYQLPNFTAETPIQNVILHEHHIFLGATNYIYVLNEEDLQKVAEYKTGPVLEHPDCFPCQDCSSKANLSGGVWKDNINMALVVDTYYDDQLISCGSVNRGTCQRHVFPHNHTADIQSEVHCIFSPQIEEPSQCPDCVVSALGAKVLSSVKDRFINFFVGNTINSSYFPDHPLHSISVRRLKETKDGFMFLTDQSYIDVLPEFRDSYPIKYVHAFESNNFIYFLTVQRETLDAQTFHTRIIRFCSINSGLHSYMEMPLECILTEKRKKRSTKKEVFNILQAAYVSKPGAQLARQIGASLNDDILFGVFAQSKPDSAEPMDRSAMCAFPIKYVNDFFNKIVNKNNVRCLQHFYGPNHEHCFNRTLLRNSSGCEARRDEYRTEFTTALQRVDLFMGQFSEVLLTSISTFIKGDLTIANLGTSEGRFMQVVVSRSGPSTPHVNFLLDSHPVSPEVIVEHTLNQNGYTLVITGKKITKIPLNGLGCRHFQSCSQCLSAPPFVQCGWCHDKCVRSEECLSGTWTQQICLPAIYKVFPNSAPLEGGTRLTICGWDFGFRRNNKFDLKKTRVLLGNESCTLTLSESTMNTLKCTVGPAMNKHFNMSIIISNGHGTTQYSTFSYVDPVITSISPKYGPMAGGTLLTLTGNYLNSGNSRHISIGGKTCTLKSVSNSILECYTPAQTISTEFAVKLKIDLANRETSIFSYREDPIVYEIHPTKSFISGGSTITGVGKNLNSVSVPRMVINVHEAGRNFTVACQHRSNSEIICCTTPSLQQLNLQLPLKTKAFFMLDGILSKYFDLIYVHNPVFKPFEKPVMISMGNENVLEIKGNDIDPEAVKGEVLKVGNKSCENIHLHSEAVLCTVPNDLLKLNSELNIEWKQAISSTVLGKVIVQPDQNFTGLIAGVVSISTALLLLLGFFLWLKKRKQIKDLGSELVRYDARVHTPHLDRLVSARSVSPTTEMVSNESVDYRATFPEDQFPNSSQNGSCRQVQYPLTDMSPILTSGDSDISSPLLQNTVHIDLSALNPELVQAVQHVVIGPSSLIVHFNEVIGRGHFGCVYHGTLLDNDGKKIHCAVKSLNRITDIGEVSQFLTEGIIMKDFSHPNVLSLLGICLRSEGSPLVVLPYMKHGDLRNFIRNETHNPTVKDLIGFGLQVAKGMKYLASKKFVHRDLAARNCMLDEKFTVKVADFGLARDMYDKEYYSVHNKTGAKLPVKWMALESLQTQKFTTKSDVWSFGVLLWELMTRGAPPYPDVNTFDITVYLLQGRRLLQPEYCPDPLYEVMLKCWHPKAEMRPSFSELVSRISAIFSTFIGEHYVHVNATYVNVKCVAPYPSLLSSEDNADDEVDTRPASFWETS

[3] = Half life in rat at 2.17 to 2.86 mg/kg, iv; type: ADME, organism-based; set-up: dose 2.17-2.86 mg/kg, route intravenous; conditions: in vivo
Outline: (§1)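 Rat pharmacokinetics with intravenous dosing at 2.17–2.86 mg/kg and oral dosing at 4.28–4.98 mg/kg. Oral Cmax and AUC normalised per mg/kg.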

Rattus norvegicus = experiment: Cmax in rat at 4.28 to 4.98 mg/kg, po; type: ADME, organism-based; set-up: dose 4.28-4.98 mg/kg, route oral; conditions: in vivo; outline: as §1
[4] = Clearance in rat at 2.17 to 2.86 mg/kg, iv and 4.28 to 4.98 mg/kg, po; type: ADME, organism-based; conditions: in vivo; outline: as §1
[5] = Tmax in rat at 4.28 to 4.98 mg/kg, po; type: ADME, organism-based; set-up: dose 4.28-4.98 mg/kg, route oral; conditions: in vivo; outline: as §1
[6] = Volume of distribution at steady state in rat at 2.17 to 2.86 mg/kg, iv and 4.28 to 4.98 mg/kg, po; type: ADME, organism-based; conditions: in vivo, read-out: Vdss; outline: as §1
[7] = Oral bioavailability in rat at 4.28 to 4.98 mg/kg; type: ADME, organism-based; conditions: in vivo; outline: as §1
[8] = target: Vascular endothelial growth factor receptor 1 (Homo sapiens) (UniProt P17948); experiment: Inhibition of VEGFR1 at 100 nM by radiometric protein kinase assay
Outline: (§2)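 Single-concentration kinase selectivity panel run as radiometric protein kinase assays by an outside screening service; percent inhibition reported.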

[9] = target: T2, Vascular endothelial growth factor receptor 2 (Homo sapiens, UniProt P35968); experiment: Inhibition of VEGFR2 assessed as inhibition of ERK phosphorylation
Outline: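 Cellular assay: ERK phosphorylation was measured after VEGF stimulation.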

[10] = target: Platelet-derived growth factor receptor alpha (Homo sapiens) (UniProt P16234); experiment: Inhibition of PDGFRalpha at 100 nM by radiometric protein kinase assay; outline: as §2
[11] = target: RAC-alpha serine/threonine-protein kinase (Homo sapiens) (UniProt P31749); experiment: Inhibition of PKBalpha at 100 nM by radiometric protein kinase assay; outline: as §2
[12] = target: Receptor-type tyrosine-protein kinase FLT3 (Homo sapiens) (UniProt P36888); experiment: Inhibition of Flt3 at 100 nM by radiometric protein kinase assay; outline: as §2
[13] = target: Proto-oncogene tyrosine-protein kinase Src (Homo sapiens) (UniProt P12931); experiment: Inhibition of c-SRC at 100 nM by radiometric protein kinase assay; outline: as §2
[14] = target: Aurora kinase A (Homo sapiens) (UniProt O14965); experiment: Inhibition of Aurora A at 100 nM by radiometric protein kinase assay; outline: as §2
[15] = target: Angiopoietin-1 receptor (Homo sapiens) (UniProt Q02763); experiment: Inhibition of […] at 100 nM by radiometric protein kinase assay; outline: as §2
HUVEC [16] = experiment: Antiangiogenic activity in HUVEC cells assessed as inhibition of VEGF-induced tubule growth at 100 nM; type: functional, cell-based; conditions: Homo sapiens
HUVEC [17] = experiment: Antiangiogenic activity in HUVEC cells assessed as inhibition of VEGF-induced tubule growth; type: functional, cell-based; conditions: Homo sapiens
A549 [18] = experiment: Antitumor activity against human A549 cells xenografted model assessed as tumor growth inhibition at 40 mg/kg, po qd after 14 days; type: functional; conditions: A549, 336 h, read-out: TGI
[19] = target: Epidermal growth factor receptor (Homo sapiens) (UniProt P00533); experiment: Inhibition of EGFR at 100 nM by radiometric protein kinase assay; outline: as §2
[20] = target: Vascular endothelial growth factor receptor 3 (Homo sapiens) (UniProt P35916); experiment: Inhibition of VEGFR3 at 100 nM by radiometric protein kinase assay; outline: as §2
HUVEC [21] = experiment: Antiproliferative activity against HUVEC cells assessed as inhibition of […] proliferation; type: functional, cell-based; conditions: Homo sapiens
[22] = Antitumor activity against human U87MG cells xenografted model assessed as tumor growth inhibition at 40 mg/kg, po qd after 10 days; type: functional, U-87MG ATCC; conditions: U-87 MG, 240 h, read-out: TGI
MKN-45 = experiment: Antitumor activity against human MKN45 cells xenografted model assessed as tumor growth inhibition at 40 mg/kg, po qd after 12 days; type: functional; conditions: MKN-45, 288 h, read-out: TGI
[23] = target: Cyclin-dependent kinase 2/cyclin E (Homo sapiens) (UniProt P24864+P24941+O96020); experiment: Inhibition of CDK2/Cyclin E at 100 nM by radiometric protein kinase assay; type: protein-complex assay; outline: as §2
[24] = target: Ephrin type-B receptor 4 (Homo sapiens) (UniProt P54760); experiment: Inhibition of EphB4 at 100 nM by radiometric protein kinase assay; outline: as §2
[25] = target: Mast/stem cell growth factor receptor Kit (Homo sapiens) (UniProt P10721); experiment: Inhibition of c-Kit at 100 nM by radiometric protein kinase assay; outline: as §2
DU-145 = experiment: Inhibition of HGF-induced scattering in human DU145 cells; type: functional, cell-based
[26] = target: Inhibitor of nuclear factor kappa-B kinase subunit beta (Homo sapiens) (UniProt O14920); experiment: Inhibition of IKK-beta at 100 nM by radiometric protein kinase assay; outline: as §2
A549 [27] = experiment: Inhibition of HGF-induced cell migration in human A549 cells by wound healing assay; type: functional, cell-based
[28] = target: Glycogen synthase kinase-3 beta (Homo sapiens) (UniProt P49841); experiment: Inhibition of GSK3-beta at 100 nM by radiometric protein kinase assay; outline: as §2
[29] = target: T2, Vascular endothelial growth factor receptor 2; experiment: Inhibition of GST-fused recombinant VEGFR2 expressed in baculovirus infected Sf9 cells after 30 mins by DELFIA assay

T2 sequence (P35968 whole entry): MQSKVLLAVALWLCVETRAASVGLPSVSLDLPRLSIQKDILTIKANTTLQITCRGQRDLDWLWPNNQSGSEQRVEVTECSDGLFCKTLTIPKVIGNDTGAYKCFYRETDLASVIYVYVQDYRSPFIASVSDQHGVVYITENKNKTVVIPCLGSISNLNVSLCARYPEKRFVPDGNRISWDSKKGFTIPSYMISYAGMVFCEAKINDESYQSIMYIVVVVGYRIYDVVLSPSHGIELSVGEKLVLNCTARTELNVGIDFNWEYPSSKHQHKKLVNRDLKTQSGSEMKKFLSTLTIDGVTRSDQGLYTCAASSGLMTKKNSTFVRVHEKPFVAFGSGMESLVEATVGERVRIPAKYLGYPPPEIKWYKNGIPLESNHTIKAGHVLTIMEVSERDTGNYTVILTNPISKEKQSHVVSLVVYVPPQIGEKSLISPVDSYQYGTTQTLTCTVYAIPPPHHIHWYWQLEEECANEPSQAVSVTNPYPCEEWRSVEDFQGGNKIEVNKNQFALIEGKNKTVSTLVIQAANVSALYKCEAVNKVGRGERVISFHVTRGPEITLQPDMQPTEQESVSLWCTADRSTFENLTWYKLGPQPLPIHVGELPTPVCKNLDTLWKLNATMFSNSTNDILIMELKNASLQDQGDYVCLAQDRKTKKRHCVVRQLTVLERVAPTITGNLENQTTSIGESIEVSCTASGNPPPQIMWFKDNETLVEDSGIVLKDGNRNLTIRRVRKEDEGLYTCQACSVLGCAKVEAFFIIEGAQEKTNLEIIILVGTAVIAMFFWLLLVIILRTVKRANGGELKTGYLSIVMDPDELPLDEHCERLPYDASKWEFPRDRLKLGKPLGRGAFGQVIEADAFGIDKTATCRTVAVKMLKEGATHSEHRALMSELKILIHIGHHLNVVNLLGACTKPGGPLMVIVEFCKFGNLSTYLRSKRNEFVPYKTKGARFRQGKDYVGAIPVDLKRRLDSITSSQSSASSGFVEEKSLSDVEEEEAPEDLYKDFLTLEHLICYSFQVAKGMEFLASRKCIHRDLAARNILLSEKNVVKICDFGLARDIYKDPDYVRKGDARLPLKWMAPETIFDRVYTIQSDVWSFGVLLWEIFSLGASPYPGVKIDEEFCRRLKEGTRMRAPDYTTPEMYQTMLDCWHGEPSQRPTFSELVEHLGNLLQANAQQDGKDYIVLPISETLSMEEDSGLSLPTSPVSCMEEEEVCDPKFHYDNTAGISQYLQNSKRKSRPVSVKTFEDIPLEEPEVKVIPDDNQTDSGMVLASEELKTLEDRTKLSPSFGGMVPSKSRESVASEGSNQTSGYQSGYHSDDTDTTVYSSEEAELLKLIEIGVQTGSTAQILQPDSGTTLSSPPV
Chain of Receptor-type tyrosine-protein kinase FLT3 (Homo sapiens) (P36888 whole entry): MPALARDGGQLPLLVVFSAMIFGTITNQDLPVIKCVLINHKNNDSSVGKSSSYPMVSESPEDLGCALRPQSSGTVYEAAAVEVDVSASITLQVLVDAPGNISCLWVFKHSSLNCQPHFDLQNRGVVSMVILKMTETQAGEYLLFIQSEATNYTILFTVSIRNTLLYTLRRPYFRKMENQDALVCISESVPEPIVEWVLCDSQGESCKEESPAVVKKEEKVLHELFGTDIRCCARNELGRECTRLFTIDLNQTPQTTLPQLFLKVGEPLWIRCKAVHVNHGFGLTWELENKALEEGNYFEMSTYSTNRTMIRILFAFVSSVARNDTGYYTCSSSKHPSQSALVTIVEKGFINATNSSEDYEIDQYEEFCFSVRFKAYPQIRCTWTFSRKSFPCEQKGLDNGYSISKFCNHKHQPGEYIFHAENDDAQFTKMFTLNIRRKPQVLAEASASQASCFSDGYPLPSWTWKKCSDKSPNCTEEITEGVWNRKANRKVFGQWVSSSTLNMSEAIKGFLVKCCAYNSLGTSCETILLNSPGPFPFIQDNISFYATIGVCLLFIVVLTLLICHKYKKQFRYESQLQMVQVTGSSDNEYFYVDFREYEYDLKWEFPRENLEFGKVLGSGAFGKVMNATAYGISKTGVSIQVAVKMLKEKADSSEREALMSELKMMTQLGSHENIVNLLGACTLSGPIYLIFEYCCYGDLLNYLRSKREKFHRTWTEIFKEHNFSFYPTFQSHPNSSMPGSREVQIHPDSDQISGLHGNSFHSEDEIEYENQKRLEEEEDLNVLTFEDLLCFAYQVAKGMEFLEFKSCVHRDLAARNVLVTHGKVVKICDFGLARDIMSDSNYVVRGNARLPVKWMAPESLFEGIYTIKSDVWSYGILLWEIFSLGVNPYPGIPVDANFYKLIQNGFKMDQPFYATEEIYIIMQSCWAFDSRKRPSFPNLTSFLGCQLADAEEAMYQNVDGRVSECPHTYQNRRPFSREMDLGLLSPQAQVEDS

For `O=C(CC(=O)Nc1ccc(Oc2ccnc3cc(C(=O)N4CCCC4)sc23)c(F)c1)Nc1ccccc1`, the IC50 [1] was 2 µM.
In the case of `CCn1cnc(-c2cc3nccc(Oc4ccc(NC(=O)CC(=O)Nc5ccccc5OC)cc4F)c3s2)c1`, the IC50 [1] is reported as 0.044 µM.
With `Cn1cnc(C(=O)c2cc3nccc(Oc4ccc(NC(=O)CC(=O)Nc5ccccc5)cc4F)c3s2)c1` the IC50 [2] was 0.025 µM and the IC50 [1] was 0.34 µM.
`Cn1ccnc1C(=O)c1cc2nccc(Oc3ccc(NC(=O)CC(=O)Nc4ccccc4)cc3F)c2s1` showed an IC50 [2] of 0.036 µM and an IC50 [1] of 0.04 µM.
For `CCn1cnc(-c2cc3nccc(Oc4ccc(NC(=O)CC(=O)Nc5ccc(F)cc5)cc4F)c3s2)c1`, the IC50 [2] was 0.024 µM.
`CCn1cnc(-c2cc3nccc(Oc4ccc(NC(=O)CC(=O)N(C)c5ccccc5)cc4F)c3s2)c1` gave an IC50 [2] of 0.033 µM, an IC50 [1] of 0.031 µM and a half-life [3] of 0.91 h. It also gave a Cmax normalised (Rattus norvegicus) of 0.29 µM/mg/kg, a clearance [4] of 8.67 mL/min/kg and a Tmax [5] of 0.5 h. For the same molecule, the Vd [6] was 0.33 L/kg and the bioavailability [7] was 60%.
Molecule `CCn1cnc(-c2cc3nccc(Oc4ccc(NC(=O)C5(C(=O)Nc6ccccc6F)CC5)cc4F)c3s2)c1` has an IC50 [2] of 0.038 µM and an IC50 [1] of 0.12 µM.
For `O=C(O)Cn1cnc(C(=O)c2cc3nccc(Oc4ccc(NC(=O)CC(=O)Nc5ccccc5)cc4F)c3s2)c1`, the IC50 [2] was 0.036 µM and the IC50 [1] was greater than 5 µM.
Molecule `CCn1cnc(-c2cc3nccc(Oc4ccc(NC(=O)CC(=O)Nc5ccccc5F)cc4F)c3s2)c1` has an IC50 [2] of 0.032 µM and an IC50 [1] of 0.035 µM.
Molecule `CCn1cnc(C(=O)c2cc3nccc(Oc4ccc(NC(=O)CC(=O)Nc5ccccc5)cc4F)c3s2)c1` has an IC50 [2] of 0.019 µM, an IC50 [1] of 0.18 µM and a half-life [3] of 2.6 h. The Cmax normalised (Rattus norvegicus) was 0.18 µM/mg/kg, the clearance [4] was 5.5 mL/min/kg and the Tmax [5] was 5.7 h. It also gave a Vd [6] of 0.82 L/kg and a bioavailability [7] of 12%.
In the case of `CN(C)CCn1cnc(C(=O)c2cc3nccc(Oc4ccc(NC(=O)CC(=O)Nc5ccccc5)cc4F)c3s2)c1`, the IC50 [2] is reported as 0.02 µM and the IC50 [1] is reported as 0.19 µM.
Molecule `CCn1cnc(-c2cc3nccc(Oc4ccc(NC(=O)C5(C(=O)Nc6ccccc6)CC5)cc4F)c3s2)c1` has an inhibition [8] of 98%, an IC50 [2] of 0.024 µM and an IC50 [9] of 0.001 µM. For the same molecule, the inhibition [10] was 99%, the inhibition [11] was less than 5% and the inhibition [12] was 100%. For the same molecule, the inhibition [13] was 93%, the inhibition [14] was 96% and the IC50 [1] was 0.004 µM. It also gave a half-life [3] of 3.1 h, an inhibition [15] of 100% and a Cmax normalised (Rattus norvegicus) of 0.1 µM/mg/kg. The Activity (HUVEC [16]) was “Active”, the clearance [4] was 16.5 mL/min/kg and the IC50 (HUVEC [17]) was less than 0.003 µM. For the same molecule, the inhibition in vivo at 40 mg/kg (A549 [18]) was 54%, the inhibition [19] was less than 5% and the Tmax [5] was 2 h. For the same molecule, the inhibition [20] was 97%, the IC50 (HUVEC [21]) was 0.0003 µM and the inhibition in vivo at 40 mg/kg [22] was 70%. It also gave a Vd [6] of 2.2 L/kg, an inhibition in vivo at 40 mg/kg (MKN-45) of 101% and an inhibition [23] of less than 5%. The inhibition [24] was 95%, the bioavailability [7] was 33% and the inhibition [25] was 99%. For the same molecule, the IC50 (DU-145) was 0.04 µM, the inhibition [26] was less than 5% and the IC50 (A549 [27]) was 0.22 µM. The inhibition [28] was less than 5%.
With `CCn1cnc(-c2cc3nccc(Oc4ccc(NC(=O)CC(=O)Nc5ccccc5C(F)(F)F)cc4F)c3s2)c1` the IC50 [2] was 0.091 µM and the IC50 [1] was 0.15 µM.
`CCn1cnc(-c2cc3nccc(Oc4ccc(NC(=O)CC(=O)Nc5cccc(F)c5)cc4F)c3s2)c1` gave an IC50 [2] of 0.052 µM, an IC50 [29] of 0.01 µM and an IC50 [1] of 0.87 µM.
Molecule `CCn1cnc(-c2cc3nccc(Oc4ccc(NC(=O)CC(=O)Nc5ccccc5O)cc4F)c3s2)c1` has an IC50 [2] of 0.026 µM and an IC50 [1] of 0.6 µM.
Work on `CCn1cnc(-c2cc3nccc(Oc4ccc(NC(=O)CC(=O)NC5CCCCC5)cc4F)c3s2)c1` yielded an IC50 [2] of 0.052 µM, an IC50 [29] of 0.01 µM and an IC50 [1] of 0.59 µM.
In the case of `CN(C)[C@@H]1CCN(C(=O)c2cc3nccc(Oc4ccc(NC(=O)CC(=O)Nc5ccccc5)cc4F)c3s2)C1`, the IC50 [1] is reported as 0.56 µM.

From ChEMBL document CHEMBL1156747, “N3-arylmalonamides: a new series of thieno[3,2-b]pyridine based inhibitors of c-Met and VEGFR2 tyrosine kinases” (Bioorg Med Chem Lett, 2009)
